Test results reported in ChEMBL document CHEMBL4393681, “The identification of naturally occurring labdane diterpenoid calcaratarin D as a potential anti-inflammatory agent” (Eur J Med Chem, 2019).
pIC50: −log10 of the molar value. One block for each compound: values may come before it. Calls of active or inactive are those of the source. The calls are words filed in the database; no cut-off is given here.

Key:
[1] = system: RAW264.7; assay: Anti-inflammatory activity in mouse RAW264.7 cells assessed as inhibition of LPS-induced TNFalpha production at 0.1 uM pretreated for 1 hr followed by LPS stimulation and measured after 18 hrs by ELISA relative to control; type: functional; parameters: scale not given: the % may be the effect or the level left
Outline: (§1)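 DMSO stocks (100 mM) were tested at 0.1, 1, 5 and 20 µM on LPS-stimulated RAW264.7 cells, with dexamethasone 1 µM as positive control. Secreted TNF-α or IL-6 was normalized to the percentage of viable LPS-stimulated cells at each concentration. Mean of three separate experiments, each in triplicate.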

[2] = system: RAW264.7; assay: Anti-inflammatory activity in mouse RAW264.7 cells assessed as inhibition of LPS-induced TNFalpha production at 1 uM pretreated for 1 hr followed by LPS stimulation and measured after 18 hrs by ELISA relative to control; type: functional; parameters: scale not given: the % may be the effect or the level left; outline: as §1
[3] = Cytotoxicity against mouse RAW264.7 cells assessed as cell viability at 0.1 uM incubated for 18 hrs by celltiter-glo luminescent assay relative to control; type: cell-based; details: read-out: Activity
Outline: (§2)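 Non-stimulated RAW264.7 cells were exposed to 0.1, 1, 5 and 20 µM compound from 100 mM DMSO stocks. Percent viability is the mean of three separate experiments with triplicate samples.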

[4] = system: RAW264.7; assay: Anti-inflammatory activity in mouse RAW264.7 cells assessed as inhibition of LPS-induced TNF-alpha mRNA expression pretreated for 1 hr followed by LPS stimulation and measured after 4 hrs by RT-PCR analysis; type: functional, cell-based
Outline: (§3)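 RAW264.7 cells were exposed to compound (1, 5, 20 µM), dexamethasone 1 µM or 0.02% DMSO vehicle, then stimulated with LPS 25 ng/mL for 4 h. Total RNA was isolated and analysed by real-time PCR. mRNA was normalized to β-actin and expressed relative to unstimulated control cells. Mean ± SEM, n = 4.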

[5] = Cytotoxicity against mouse RAW264.7 cells assessed as cell viability at 1 uM incubated for 18 hrs by celltiter-glo luminescent assay relative to control; type: cell-based; details: read-out: Activity; outline: as §2
[6] = Cytotoxicity against mouse RAW264.7 cells assessed as cell viability at 5 uM incubated for 18 hrs by celltiter-glo luminescent assay relative to control; type: cell-based; details: read-out: Activity; outline: as §2
[7] = Cytotoxicity against mouse RAW264.7 cells assessed as cell viability at 20 uM incubated for 18 hrs by celltiter-glo luminescent assay relative to control; type: cell-based; details: read-out: Activity; outline: as §2
[8] = system: RAW264.7; assay: Anti-inflammatory activity in mouse RAW264.7 cells assessed as inhibition of LPS-induced TNFalpha production at 5 uM pretreated for 1 hr followed by LPS stimulation and measured after 18 hrs by ELISA relative to control; type: functional; parameters: scale not given: the % may be the effect or the level left; outline: as §1
[9] = system: RAW264.7; assay: Anti-inflammatory activity in mouse RAW264.7 cells assessed as inhibition of LPS-induced TNFalpha production at 20 uM pretreated for 1 hr followed by LPS stimulation and measured after 18 hrs by ELISA relative to control; type: functional; parameters: scale not given: the % may be the effect or the level left; outline: as §1
[10] = system: RAW264.7; assay: Anti-inflammatory activity in mouse RAW264.7 cells assessed as inhibition of LPS-induced IL-6 production at 0.1 uM pretreated for 1 hr followed by LPS stimulation and measured after 18 hrs by ELISA relative to control; type: functional; parameters: scale not given: the % may be the effect or the level left; outline: as §1
[11] = system: RAW264.7; assay: Anti-inflammatory activity in mouse RAW264.7 cells assessed as inhibition of LPS-induced IL-6 production at 1 uM pretreated for 1 hr followed by LPS stimulation and measured after 18 hrs by ELISA relative to control; type: functional; parameters: scale not given: the % may be the effect or the level left; outline: as §1
[12] = system: RAW264.7; assay: Anti-inflammatory activity in mouse RAW264.7 cells assessed as inhibition of LPS-induced IL-6 production at 5 uM pretreated for 1 hr followed by LPS stimulation and measured after 18 hrs by ELISA relative to control; type: functional; parameters: scale not given: the % may be the effect or the level left; outline: as §1
[13] = system: RAW264.7; assay: Anti-inflammatory activity in mouse RAW264.7 cells assessed as inhibition of LPS-induced IL-6 production at 20 uM pretreated for 1 hr followed by LPS stimulation and measured after 18 hrs by ELISA relative to control; type: functional; parameters: scale not given: the % may be the effect or the level left; outline: as §1
[14] = system: RAW264.7; assay: Anti-inflammatory activity against mouse RAW264.7 cells assessed as inhibition of LPS-stimulated NO production pretreated for 1 hr followed by LPS stimulation and measured after 24 hrs by Griess reagent based assay; type: functional, cell-based
[15] = system: RAW264.7; assay: Anti-inflammatory activity in mouse RAW264.7 cells assessed as inhibition of LPS-induced IL-6 mRNA expression pretreated for 1 hr followed by LPS stimulation and measured after 4 hrs by RT-PCR analysis; type: functional, cell-based; outline: as §3
[16] = system: RAW264.7; assay: Anti-inflammatory activity in mouse RAW264.7 cells assessed as inhibition of LPS-induced IL-1beta mRNA expression pretreated for 1 hr followed by LPS stimulation and measured after 4 hrs by RT-PCR analysis; type: functional, cell-based; outline: as §3
[17] = system: RAW264.7; assay: Anti-inflammatory activity in mouse RAW264.7 cells assessed as inhibition of LPS-induced MCP-1 mRNA expression pretreated for 1 hr followed by LPS stimulation and measured after 4 hrs by RT-PCR analysis; type: functional, cell-based; outline: as §3
[18] = system: RAW264.7; assay: Anti-inflammatory activity in mouse RAW264.7 cells assessed as inhibition of LPS-induced iNOS mRNA expression pretreated for 1 hr followed by LPS stimulation and measured after 4 hrs by RT-PCR analysis; type: functional, cell-based; outline: as §3
[19] = organism: Mus musculus; assay: Inhibition of LPS-stimulated NFkappaB activation in mouse RAW blue cells assessed as reduction in SEAP protein expression pretreated for 1 hr followed by LPS stimulation and measured after 24 hrs by reporter gene assay; type: cell-based
Outline: (§4)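 RAW-Blue NF-κB–SEAP reporter cells were pretreated for 1 h with compound (0.1–20 µM), dexamethasone 1 µM or DMSO vehicle, then given LPS 25 ng/mL for 24 h. SEAP activity in the supernatant was read with LPS-treated 0.02% DMSO cells set as 100%. Mean ± SEM, n = 4.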

[20] = molecular target: Transcription factor p65 (Mus musculus) (UniProt Q04207); assay: Effect on p65 subunit NFkappaB phosphorylation in mouse RAW264.7 cells at 5 to 20 uM pretreated for 1 hr followed by LPS stimulation and measured after 4 hrs by Western blot analysis; type: cell-based
Outline: (§5)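 Whole-cell lysates from RAW264.7 cells given compound (5–20 µM) or vehicle and LPS 25 ng/mL for 4 h. Phosphorylated and total p65 were immunoblotted and bands quantified densitometrically. Mean ± SEM, n = 4, compared with 0.02% DMSO cells.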

[21] = molecular target: Transcription factor p65 (Mus musculus) (UniProt Q04207); assay: Effect on total p65 NFkappaB subunit protein level in mouse RAW264.7 cells at 5 to 20 uM pretreated for 1 hr followed by LPS stimulation and measured after 4 hrs by Western blot analysis; type: cell-based; outline: as §5
[22] = molecular target: Transcription factor p65 (Mus musculus) (UniProt Q04207); assay: Inhibition of LPS-stimulated NFkappaB activation in mouse RAW264.7 cells assessed as blockade of p65 NFkappaB nuclear translocation at 20 uM pretreated for 1 hr followed by LPS stimulation and measured after 4 hrs by Western blot analysis; type: cell-based
Outline: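 After compound at 20 µM or vehicle with LPS 25 ng/mL for 4 h, cytoplasmic and nuclear fractions were blotted for p65. TBP (nuclear) and GAPDH (cytoplasmic) served as loading controls. Nuclear p65 was quantified by band intensity, mean ± SEM, n = 4.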

[23] = molecular target: Mitogen-activated protein kinase 1 and 3 (ERK2 and ERK1) (Mus musculus) (UniProt P63085+Q63844); assay: Inhibition of LPS-stimulated ERK1/2 phosphorylation in mouse RAW264.7 cells at 5 to 20 uM pretreated for 1 hr followed by LPS stimulation and measured after 4 hrs by Western blot analysis; type: cell-based
Outline: (§6)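 RAW264.7 cells received compound (5–20 µM) or vehicle with LPS 25 ng/mL for 4 h. Phospho-ERK1/2, SAPK/JNK, p38 and Akt were immunoblotted against a GAPDH loading control. Akt phosphorylation was quantified by band intensity, mean ± SEM, n = 4, versus 0.02% DMSO cells.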

[24] = system: RAW264.7; assay: Inhibition of LPS-stimulated SAPK/JNK phosphorylation in mouse RAW264.7 cells at 5 to 20 uM pretreated for 1 hr followed by LPS stimulation and measured after 4 hrs by Western blot analysis; type: cell-based; outline: as §6
[25] = molecular target: MAP kinase p38 (Mus musculus) (UniProt P47811+O08911+Q9WUI1+Q9Z1B7); assay: Inhibition of LPS-stimulated p38 MAPK phosphorylation in mouse RAW264.7 cells at 5 to 20 uM pretreated for 1 hr followed by LPS stimulation and measured after 4 hrs by Western blot analysis; type: cell-based; outline: as §6
[26] = molecular target: RAC-alpha serine/threonine-protein kinase (Mus musculus) (UniProt P31750); assay: Inhibition of LPS-stimulated AKT phosphorylation in mouse RAW264.7 cells pretreated for 1 hr followed by LPS stimulation and measured after 4 hrs by Western blot analysis; type: cell-based; outline: as §6
[27] = organism: Mus musculus; assay: Inhibition of LPS-stimulated NFkappaB activation in mouse RAW blue cells assessed as reduction in SEAP protein expression at 0.1 to 20 uM pretreated for 1 hr followed by LPS stimulation and measured after 24 hrs by reporter gene assay; type: cell-based; outline: as §4
[28] = molecular target: RAC-alpha serine/threonine-protein kinase (Mus musculus) (UniProt P31750); assay: Inhibition of LPS-stimulated AKT phosphorylation in mouse RAW264.7 cells at 5 to 20 uM pretreated for 1 hr followed by LPS stimulation and measured after 4 hrs by Western blot analysis; type: cell-based; outline: as §6

Sequence of Transcription factor p65 (Mus musculus) (Q04207 whole entry): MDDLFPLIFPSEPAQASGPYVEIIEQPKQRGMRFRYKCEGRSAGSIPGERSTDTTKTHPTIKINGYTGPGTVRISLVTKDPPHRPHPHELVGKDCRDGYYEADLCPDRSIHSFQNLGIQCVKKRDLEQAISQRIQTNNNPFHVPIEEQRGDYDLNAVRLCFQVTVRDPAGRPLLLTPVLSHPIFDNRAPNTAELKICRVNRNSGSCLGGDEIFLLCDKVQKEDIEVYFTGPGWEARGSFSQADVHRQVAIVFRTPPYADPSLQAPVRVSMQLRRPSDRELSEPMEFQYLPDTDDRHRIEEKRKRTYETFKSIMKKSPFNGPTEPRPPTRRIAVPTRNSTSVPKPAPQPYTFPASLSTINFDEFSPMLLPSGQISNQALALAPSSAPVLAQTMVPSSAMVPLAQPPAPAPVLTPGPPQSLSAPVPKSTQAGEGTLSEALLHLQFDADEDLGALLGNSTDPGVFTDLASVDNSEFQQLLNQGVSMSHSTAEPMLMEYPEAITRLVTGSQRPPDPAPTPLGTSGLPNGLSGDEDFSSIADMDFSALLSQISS
Sequence of Mitogen-activated protein kinase 1 and 3 (ERK2 and ERK1) (Mus musculus) (P63085 whole entry, looked up): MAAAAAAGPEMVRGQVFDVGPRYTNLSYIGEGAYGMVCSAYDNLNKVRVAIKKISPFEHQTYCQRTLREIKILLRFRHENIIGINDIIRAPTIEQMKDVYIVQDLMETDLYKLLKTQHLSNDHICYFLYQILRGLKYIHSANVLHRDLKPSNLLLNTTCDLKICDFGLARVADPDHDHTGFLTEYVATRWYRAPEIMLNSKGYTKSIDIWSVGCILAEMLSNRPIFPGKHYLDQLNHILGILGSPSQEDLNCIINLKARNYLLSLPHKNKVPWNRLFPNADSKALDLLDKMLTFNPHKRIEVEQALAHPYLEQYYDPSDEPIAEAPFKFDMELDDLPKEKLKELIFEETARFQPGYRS
Sequence of Mitogen-activated protein kinase 1 and 3 (ERK2 and ERK1) (Mus musculus) (Q63844 whole entry, looked up): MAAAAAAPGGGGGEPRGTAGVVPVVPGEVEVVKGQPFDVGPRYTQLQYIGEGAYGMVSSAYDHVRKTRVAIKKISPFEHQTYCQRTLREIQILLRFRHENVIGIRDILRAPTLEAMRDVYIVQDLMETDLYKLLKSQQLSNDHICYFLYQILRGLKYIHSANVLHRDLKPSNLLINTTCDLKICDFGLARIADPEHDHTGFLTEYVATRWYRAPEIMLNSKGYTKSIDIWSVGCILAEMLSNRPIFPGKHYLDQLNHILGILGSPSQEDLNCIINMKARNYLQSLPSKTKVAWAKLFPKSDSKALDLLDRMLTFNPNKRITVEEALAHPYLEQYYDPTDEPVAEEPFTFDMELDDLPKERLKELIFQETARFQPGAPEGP
Sequence of RAC-alpha serine/threonine-protein kinase (Mus musculus) (P31750 whole entry): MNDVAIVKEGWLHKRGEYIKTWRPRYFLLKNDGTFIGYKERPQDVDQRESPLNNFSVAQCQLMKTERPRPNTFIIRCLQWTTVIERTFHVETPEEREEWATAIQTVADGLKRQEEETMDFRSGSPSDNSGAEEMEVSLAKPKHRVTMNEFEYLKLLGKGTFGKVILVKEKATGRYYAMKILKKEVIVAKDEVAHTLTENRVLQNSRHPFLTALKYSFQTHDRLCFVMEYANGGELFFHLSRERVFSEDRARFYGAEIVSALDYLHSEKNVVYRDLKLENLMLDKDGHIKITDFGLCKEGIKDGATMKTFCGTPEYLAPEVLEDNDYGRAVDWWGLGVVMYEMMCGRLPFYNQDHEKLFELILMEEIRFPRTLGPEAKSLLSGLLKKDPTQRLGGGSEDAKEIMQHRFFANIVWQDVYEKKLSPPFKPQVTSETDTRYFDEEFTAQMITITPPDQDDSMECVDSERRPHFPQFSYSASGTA

- pIC50 [14]: 5.41
- Activity [20]: inactive
- Activity [21]: inactive
- inhibition [22]: Active
- inhibition [23]: inactive
- inhibition [25]: inactive
- inhibition [26]: Dose-dependent effect
Compound: C=C1CC[C@H]2C(C)(C)CCC[C@]2(C)[C@H]1C/C=C1/C(=O)OC[C@H]1O
- Activity [1]: 99.3%
- Activity [2]: 63.4%
- viability at 18 h, 0.1 µM [3]: 103%
- inhibition [4]: Dose-dependent effect
- viability at 18 h, 1 µM [5]: 95.6%
- viability at 18 h, 5 µM [6]: 82.7%
- viability at 18 h, 20 µM [7]: 53.7%
- Activity [8]: 19.2%
- Activity [9]: 1.7%
- Activity [10]: 99.2%
- Activity [11]: 68.1%
- Activity [12]: 40%
- Activity [13]: 10.8%
- inhibition [14]: Dose-dependent effect
- inhibition [15]: Dose-dependent effect
- inhibition [16]: Dose-dependent effect
- inhibition [17]: Dose-dependent effect
- inhibition [18]: Dose-dependent effect
- inhibition [19]: Dose-dependent effect
- inhibition [24]: inactive

- inhibition [23]: Active
- inhibition [25]: Active
- inhibition [28]: Active
Compound: C=C1CC[C@@H]2[C@](C)(CO)[C@H](O)CC[C@@]2(C)[C@@H]1C/C=C1/C(=O)OC[C@H]1O
- inhibition [27]: inactive
- inhibition [24]: Active
